In ChEMBL document CHEMBL1155144, “Cytoplasmic-membrane anchoring of a class A beta-lactamase and its capacity in manifesting antibiotic resistance” (2007):
≈ marks a conversion by molar mass, not a printed value.

Legend:
Format in all cases: functional
[1] = test system: Escherichia coli; test: Antimicrobial activity against Escherichia coli JM83 harboring pACYC184-ATEM by serial dilution method
Outline: (§1)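 Broth serial dilution in LB medium, microtitre format; inoculum 5 x 10^5 CFU/ml; incubated with antibiotic overnight at 37°C; MIC read after overnight growth.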

[2] = test system: Escherichia coli; test: Antimicrobial activity against Escherichia coli JM83 by serial dilution method; outline: as §1
[3] = test system: Escherichia coli; test: Antimicrobial activity against Escherichia coli JM83 harboring pACYC184-TEM by serial dilution method; outline: as §1

## CC1(C)S[C@@H]2[C@H](NC(=O)[C@H](N)c3ccccc3)C(=O)N2[C@H]1C(=O)O [AMPICILLIN]
[1]
  MIC: 4000 µg/mL (≈ 11400 µM)
[2]
  MIC: 4 µg/mL (≈ 11.4 µM)
[3]
  MIC: 4000 µg/mL (≈ 11400 µM)

## CC(C)(O/N=C(\C(=O)N[C@@H]1C(=O)N2C(C(=O)[O-])=C(C[n+]3ccccc3)CS[C@H]12)c1csc(N)n1)C(=O)O [CEFTAZIDIME]
[1]
  MIC: 0.3 µg/mL (≈ 0.549 µM)
[2]
  MIC: 0.3 µg/mL (≈ 0.549 µM)
[3]
  MIC: 0.3 µg/mL (≈ 0.549 µM)

## O=C(Cc1cccs1)N[C@@H]1C(=O)N2C(C(=O)[O-])=C(C[n+]3ccccc3)CS[C@H]12 [CEPHALORIDINE]
[1]
  MIC: 32 µg/mL (≈ 77 µM)
[2]
  MIC: 2 µg/mL (≈ 4.81 µM)
[3]
  MIC: 32 µg/mL (≈ 77 µM)

## CC(=O)OCC1=C(C(=O)O)N2C(=O)[C@@H](NC(=O)Cc3cccs3)[C@H]2SC1 [CEPHALOTHIN]
[1]
  MIC: 64 µg/mL (≈ 161 µM)
[2]
  MIC: 4 µg/mL (≈ 10.1 µM)
[3]
  MIC: 64 µg/mL (≈ 161 µM)

## Cc1onc(-c2ccccc2)c1C(=O)N[C@@H]1C(=O)N2[C@@H]1SC(C)(C)[C@@H]2C(=O)O [OXACILLIN]
[1]
  MIC: 8000 µg/mL (≈ 19900 µM)
[2]
  MIC: 2 µg/mL (≈ 4.98 µM)
[3]
  MIC: 64 µg/mL (≈ 159 µM)
